# In ChEMBL document CHEMBL4043170, “1-Acetyl-5-phenyl-1H-pyrrol-3-ylacetate: An aldose reductase inhibitor for the treatment of diabetic nephropathy” (Bioorg Med Chem Lett, 2017):
# Calls of active or inactive are those of the source. No cut-off for these calls is given here.
# How the values were obtained:
# HBZY-1 [1] = test: Cytoprotective activity against HG-induced cell death in rat HBZY-1 cells assessed as increase in apoptosis by measuring late apoptotic cells at 10 uM by Annexin V-FITC/propidium iodide staining-based flow cytometric analysis (reference value: 18.18%); type: functional
# HBZY-1 [2] = test: Cytoprotective activity against HG-induced cell death in rat HBZY-1 cells assessed as […] at 0.9 uM by Annexin V-FITC/propidium iodide staining-based flow cytometric analysis (reference value: 2.83); type: functional
# HBZY-1 [3] = test: Downregulation of collagen 4 levels in rat HBZY-1 cells at 0.3 to 0.9 uM by Western blot analysis; type: functional, cell-based
# HBZY-1 [4] = test: Downregulation of laminin levels in rat HBZY-1 cells at 0.3 to 0.9 uM by Western blot analysis; type: functional, cell-based
# HBZY-1 [5] = test: Cytoprotective activity against HG-induced cell death in rat HBZY-1 cells assessed as […] by measuring early apoptotic cells at 10 uM by Annexin V-FITC/propidium iodide staining-based flow cytometric analysis (reference value: 8.13%); type: functional
# [6] = target: Aldo-keto reductase family 1 member B1 (Rattus norvegicus, UniProt P07943); test: Inhibition of AR in Sprague-Dawley rat lens using DL-glyceraldehyde as substrate by spectrophotometric analysis
# Procedure, shortened: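 Inhibition is expressed relative to uninhibited enzyme activity, set as 100%. For the kinetic study, DL-glyceraldehyde was used at 0.083, 0.125, 0.25 and 1.0 mM. […] Results were analysed by Lineweaver-Burk double-reciprocal plots of 1/V against 1/S.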
# HBZY-1 [7] = test: Cytoprotective activity against HG-induced cell death in rat HBZY-1 cells assessed as […] by measuring early apoptotic cells at 0.3 uM by Annexin V-FITC/propidium iodide staining-based flow cytometric analysis (reference value: 8.13%); type: functional
# Rattus norvegicus [8] = test: Antidiabetic activity in STZ-induced diabetic nephropathy Wistar rat model assessed as decrease in collagen 4 level at 40 to 160 mg/kg administered daily for 8 weeks measured up to 8 weeks by ELISA
# HBZY-1 [9] = test: Cytoprotective activity against HG-induced cell death in rat HBZY-1 cells assessed as increase in apoptosis by measuring late apoptotic cells at 0.9 uM by Annexin V-FITC/propidium iodide staining-based flow cytometric analysis (reference value: 18.81%); type: functional
# HBZY-1 [10] = test: Cytoprotective activity against HG-induced cell death in rat HBZY-1 cells assessed as […] by measuring early apoptotic cells at 0.6 uM by Annexin V-FITC/propidium iodide staining-based flow cytometric analysis (reference value: 8.13%); type: functional
# Rattus norvegicus [11] = test: Antidiabetic activity in STZ-induced diabetic nephropathy Wistar rat model assessed as increase in total superoxide dismutase level at 40 to 160 mg/kg administered daily for 8 weeks measured up to 8 weeks by ELISA; type: functional, organism-based
# Procedure, shortened: (§1)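 Male Wistar rats (300±50 g), adapted under specific pathogen-free conditions with free access to food and water. STZ diabetic nephropathy counted if blood glucose ≥13.88 mM with raised urinary microalbumin. Groups: saline, untreated DN, 40, 80 or 160 mg/kg, and reference inhibitor 100 mg/kg. Dosed daily for eight weeks. Urine and blood sampled at weeks 2, 4, 6 and 8. Mean ± SD, n = 8.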
# HBZY-1 [12] = test: Cytoprotective activity against HG-induced cell death in rat HBZY-1 cells assessed as […] by measuring late apoptotic cells at 0.3 uM by Annexin V-FITC/propidium iodide staining-based flow cytometric analysis (reference value: 18.81%); type: functional
# HBZY-1 [13] = test: Cytoprotective activity against HG-induced cell death in rat HBZY-1 cells at 0.3 to 0.9 uM after 24 to 96 hrs by MTT assay; type: functional, cell-based
# Rattus norvegicus [14] = test: Antidiabetic activity in STZ-induced diabetic nephropathy Wistar rat model assessed as increase in total antioxidant capacity at 40 to 160 mg/kg administered daily for 8 weeks measured up to 8 weeks by ELISA; type: functional, organism-based; procedure, shortened: as §1
# HBZY-1 [15] = test: Cytoprotective activity against HG-induced cell death in rat HBZY-1 cells assessed as […] at 0.6 uM by Annexin V-FITC/propidium iodide staining-based flow cytometric analysis (reference value: 2.83); type: functional
# HBZY-1 [16] = test: Cytoprotective activity against HG-induced cell death in rat HBZY-1 cells at 0.9 uM after 24 to 96 hrs by MTT assay; type: functional, cell-based
# Rattus norvegicus [17] = test: Antidiabetic activity in STZ-induced diabetic nephropathy Wistar rat model assessed as reduction in blood glucose level at 40 to 160 mg/kg administered daily for 8 weeks measured up to 8 weeks by ELISA; type: functional, organism-based; procedure, shortened: as §1
# Rattus norvegicus [18] = test: Antidiabetic activity in STZ-induced diabetic nephropathy Wistar rat model assessed as increase in glutathione level at 40 to 160 mg/kg administered daily for 8 weeks measured up to 8 weeks by ELISA; type: functional, organism-based; procedure, shortened: as §1
# HBZY-1 [19] = test: Cytoprotective activity against HG-induced cell death in rat HBZY-1 cells assessed as […] at 0.3 to 0.9 uM by Hoechst staining-based analysis; type: functional
# Procedure, shortened: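 HBZY-1 rat mesangial cells grown in low-glucose DMEM (5.56 mM) with 10% FBS at 37°C and 5% CO2. Pretreated, then exposed to 33 mM glucose. 1×10^4 cells seeded per well, fixed in 70% ethanol for 20 min at room temperature, and stained with Hoechst for 5 min. Imaged by fluorescence microscopy at 400×.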
# HBZY-1 [20] = test: Cytoprotective activity against HG-induced cell death in rat HBZY-1 cells assessed as […] by measuring early apoptotic cells at 0.9 uM by Annexin V-FITC/propidium iodide staining-based flow cytometric analysis (reference value: 8.13%); type: functional
# Rattus norvegicus [21] = test: Antidiabetic activity in STZ-induced diabetic nephropathy Wistar rat model assessed as increase in catalase level at 40 to 160 mg/kg administered daily for 8 weeks measured up to 8 weeks by ELISA; type: functional, organism-based; procedure, shortened: as §1
# Rattus norvegicus [22] = test: Antidiabetic activity in STZ-induced diabetic nephropathy Wistar rat model assessed as decrease in laminin level at 40 to 160 mg/kg administered daily for 8 weeks measured up to 8 weeks by ELISA
# HBZY-1 [23] = test: Cytoprotective activity against HG-induced cell death in rat HBZY-1 cells assessed as […] at 0.3 uM by Annexin V-FITC/propidium iodide staining-based flow cytometric analysis (reference value: 2.83); type: functional
# [24] = target: Aldo-keto reductase family 1 member B1 (Homo sapiens) (UniProt P15121); test: Uncompetitive inhibition of recombinant human AR at 60 to 140 nM in presence of various concentrations of DL-glyceraldehyde by Lineweaver-Burk plot analysis
# HBZY-1 [25] = test: Cytoprotective activity against HG-induced cell death in rat HBZY-1 cells assessed as increase in apoptosis by measuring late apoptotic cells at 0.6 uM by Annexin V-FITC/propidium iodide staining-based flow cytometric analysis (reference value: 18.81%); type: functional
# Rattus norvegicus [26] = test: Protection against […] in Wistar rat model assessed as reduction in glomerular mesangial hyperplasia at 40 to 160 mg/kg administered daily for 8 weeks measured after 8 weeks by hematoxylin/eosin dye-based analysis; type: functional, organism-based; procedure, shortened: as §1
# Rattus norvegicus [27] = test: Antidiabetic activity in STZ-induced diabetic nephropathy Wistar rat model assessed as reduction in urinary microalbumin level at 40 to 160 mg/kg administered daily for 8 weeks measured up to 8 weeks by ELISA; type: functional, organism-based; procedure, shortened: as §1
structure (smiles),measurement,setting,value
CC(/C=C1\SC(=S)N(CC(=O)O)C1=O)=C\c1ccccc1,Activity,HBZY-1 [1],8.31%
same,fold change (FC),HBZY-1 [2],1.81
same,Activity,HBZY-1 [3],Active
same,Activity,HBZY-1 [4],Active
same,Activity,HBZY-1 [5],8.98%
CC(=O)Oc1cc(-c2ccccc2)n(C(C)=O)c1,IC50,[6],22.3 nM
same,Activity,HBZY-1 [7],8.18%
same,Activity,Rattus norvegicus [8],Active
same,Activity,HBZY-1 [9],8.45%
same,Activity,HBZY-1 [10],5.66%
same,Activity,Rattus norvegicus [11],Active
same,Activity,HBZY-1 [12],13.67%
same,Activity,HBZY-1 [13],Active
same,fold change (FC),HBZY-1 [2],1.93
same,Activity,Rattus norvegicus [14],Active
same,fold change (FC),HBZY-1 [15],2.07
same,Activity,HBZY-1 [16],Active
same,Activity,Rattus norvegicus [17],Active
same,Activity,Rattus norvegicus [18],Active
same,Activity,HBZY-1 [19],Active
same,Activity,HBZY-1 [3],Active
same,Activity,HBZY-1 [4],Active
same,Activity,HBZY-1 [20],9.97%
same,Activity,Rattus norvegicus [21],Active
same,Activity,Rattus norvegicus [22],Active
same,fold change (FC),HBZY-1 [23],2.29
same,inhibition,[24],Active
same,Activity,HBZY-1 [25],10.31%
same,Activity,Rattus norvegicus [26],Active
same,Activity,Rattus norvegicus [27],Active
